From publication PMC6430656 (Cell chemical biology, 2018)
Like-named read-outs stand apart in the source and are kept apart here.

What was measured:
[1] = test system: HsTAK1; details: ref Totzke et al., 2017, cited from earlier work
[2] = biological target: PfPK5 (Plasmodium falciparum, UniProt P61075); assay: KINOMEScan affinity for PfPK5; type: binding
[3] = test system: P. berghei EEFs in HuH7 cells; assay: Immunofluorescence analysis of P. berghei EEFs in HuH7 cells; type: cell-based, Plasmodium berghei
[4] = test system: HuH7 cells; assay: HuH7 hepatoma cell viability; type: cell-based
[5] = biological target: PfPK9 (Plasmodium falciparum, UniProt Q8IEG4); assay: ATP-competitive binding assay, GFP-PfPK9 on ATP-sepharose resin; details: for relative PfPK9 binding compared to negative DMSO control: takinib analog screen at 250 and 500 μM
[6] = test system: K63-linked ubiquitin in P. falciparum; type: cell-based, Plasmodium falciparum; details: for K63-linked protein ubiquitination (band intensities relative to DMSO): 30 μM, 24 hrs, ring stage P. falciparum 3D7
Summary of the method: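 P. falciparum 3D7 was cultured in RPMI/AlbuMAX II at pH 7.2, 37 °C, under 3% O2, and sorbitol-synchronised. Ring stages (10 h post-reinvasion; 10% parasitemia, 1% haematocrit) were treated 24 h with test compound (30 μM, or 0.001–100 μM) or ≤0.1% DMSO. Cells were saponin-lysed and sonicated, then blotted with anti-K63-linkage ubiquitin, with anti-K48 ubiquitin as control and actin as loading control. Total band intensity was quantified across 2–3 independent experiments.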

[7] = biological target: PfCDPK1 (Plasmodium falciparum, UniProt P62344); assay: KINOMEScan affinity for PfCDPK1; type: binding
[8] = test system: P. berghei parasite load in HuH7 cells; assay: P. berghei liver stage parasite load in HuH7 cells; type: cell-based, Plasmodium berghei
Summary of the method: (§1)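 Hepatoma cells were seeded with test compound (0–100 μM) before infection with 3,000 P. berghei ANKA sporozoites: 15,000 cells/well for HepG2 and 8,000 for HuH7. For HepG2, compound was also added at 0 or 4 hpi. Parasite load was read by luciferase luminescence at 45 h and normalised to 1% DMSO. EC50 came from a variable-slope four-parameter fit, mean ± SEM of n ≥4.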

[9] = Solubility; type: physicochemical
[10] = test system: P. berghei parasite load in HepG2 cells; assay: P. berghei liver stage parasite load in HepG2 cells; type: cell-based; details: Plasmodium berghei, HepG2, read-out: EC50 P. berghei parasite load, HepG2 cells
Summary of the method: as §1

[11] = test system: HsIRAK1; details: read-out: IC50 HsIRAK1; ref Totzke et al., 2017; cited from earlier work
[12] = test system: HsIRAK4; details: read-out: IC50 HsIRAK4; ref Totzke et al., 2017; cited from earlier work
[13] = test system: HepG2 cells; assay: HepG2 hepatoma cell viability; type: cell-based
Summary of the method: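 HepG2 cells (15,000/well) were seeded with test compound, then infected with 3,000 P. berghei ANKA sporozoites. Viability was measured after 45 h in the same wells as the parasite-load read-out, using a fluorescence protease-activity assay (an ATP luminescence assay is also described). Signal was normalised to 1% DMSO, and ≥50% loss of viability was the exclusion threshold.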

[14] = test system: blood stage P. falciparum parasites; assay: Inhibition of blood stage P. falciparum parasites; type: cell-based, Plasmodium falciparum; details: 100 μM

Chain of PfPK5 (P61075 whole entry): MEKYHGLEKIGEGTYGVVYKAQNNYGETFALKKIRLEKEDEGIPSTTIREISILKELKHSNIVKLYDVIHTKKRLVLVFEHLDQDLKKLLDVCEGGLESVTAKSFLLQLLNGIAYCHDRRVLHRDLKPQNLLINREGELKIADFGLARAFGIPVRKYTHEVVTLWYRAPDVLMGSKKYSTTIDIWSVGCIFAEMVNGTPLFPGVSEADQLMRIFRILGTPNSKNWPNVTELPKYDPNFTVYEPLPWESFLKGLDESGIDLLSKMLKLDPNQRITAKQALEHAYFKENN
Chain of PfCDPK1 (P62344 whole entry): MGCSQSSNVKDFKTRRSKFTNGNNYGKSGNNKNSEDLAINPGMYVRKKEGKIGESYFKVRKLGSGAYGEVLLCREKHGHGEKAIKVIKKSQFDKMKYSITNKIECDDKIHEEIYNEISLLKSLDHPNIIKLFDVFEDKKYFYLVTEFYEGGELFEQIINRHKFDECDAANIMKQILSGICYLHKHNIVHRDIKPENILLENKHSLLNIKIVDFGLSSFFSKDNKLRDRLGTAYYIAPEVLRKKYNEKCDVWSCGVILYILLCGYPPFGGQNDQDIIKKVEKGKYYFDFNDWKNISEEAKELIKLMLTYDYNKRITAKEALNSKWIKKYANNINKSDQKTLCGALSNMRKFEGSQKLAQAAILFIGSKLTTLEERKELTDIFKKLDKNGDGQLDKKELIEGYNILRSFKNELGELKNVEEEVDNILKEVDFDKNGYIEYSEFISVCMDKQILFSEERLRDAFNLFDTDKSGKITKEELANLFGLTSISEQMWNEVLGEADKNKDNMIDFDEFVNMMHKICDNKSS

In the case of `CCCn1c(NC(=O)c2cccc(C(=O)O)c2)nc2ccccc21` [HS220], the “HsTAK1 inhibition, fold less potent than takinib” value ([1]; HS220 vs takinib) is given as 160,000 fold, the “effect on HsTAK1 activity” value [1] is given as “little or no effect” and the Kd ([2]; read-out: Kd PfPK5, tested up to 30 μM, KINOMEScan) is given as greater than 30 µM. For the same compound, the “number of EEFs” value ([3]; 30 μM, 0–48 hpi) was “did not change”, the EEF size ([3]; 30 μM, 0–48 hpi, vs DMSO) was “significantly increased” and the EEF size ([3]; 100 μM, 0–48 hpi) was “not affected”. The “number of EEFs” value ([3]; 100 μM, 0–48 hpi) was “decreased”, the “change in HuH7 viability upon treatment” value [4] was “no significant change” and the “decrease of cell viability” value ([4]; HuH7, any concentration tested) was no more than 30%. For the same compound, the “PfPK9 binding affinity, fold less potent than takinib” value ([5]; HS220 vs takinib) was 8.9 fold, the Kd ([5]; read-out: Kd(app) PfPK9 binding, converted from EC50, dose-response 0–500 μM) was 4.1 ± 0.8 µM and the “relative PfPK9 binding compared to negative DMSO control” value [5] was greater than 3 fold. The “K63-linked protein ubiquitination (band intensities relative to DMSO)” value [6] was “decrease”, the Kd ([7]; read-out: Kd PfCDPK1, tested up to 30 μM, KINOMEScan) was greater than 30 µM and the EC50 ([8]; read-out: EC50 P. berghei parasite load, HuH7 cells) was 43 ± 3.8 µM.

For `NC(=O)c1cccc(C(=O)Nc2nc3ccccc3s2)c1` [HS230], the “effect on HsTAK1 activity” value [1] is listed as “little or no effect”, the “relative PfPK9 binding compared to negative DMSO control” value [5] is listed as greater than 3 fold and the solubility [9] is listed as “poor”.

For `CCCn1/c(=N/C(=O)c2cccc(C(N)=O)c2)[nH]c2ccccc21` [takinib], the EC50 [10] is given as 6.7 ± 1.3 µM, the IC50 ([1]; read-out: IC50 HsTAK1) is given as 0.0095 µM and the IC50 [11] is given as 0.39 µM. For the same compound, the Kd [2] was greater than 30 µM, the EEF size ([3]; 10 μM, 0–24, 24–48 and 0–48 hpi, vs DMSO) was “significantly increased” and the “number of EEFs (infected cells)” value ([3]; 10 μM, all time periods) was “not affected”. For the same compound, the “number of EEFs” value ([3]; 30 μM, 0–24 hpi or 0–48 hpi) was “decreased”, the EEF size ([3]; 30 μM, 0–24 hpi or 24–48 hpi) was “increased” and the “decrease of cell viability” value ([4]; HuH7, tested up to 200 μM) was no more than 40%. The Kd [5] was 0.46 ± 0.1 µM, the “K63-linked protein ubiquitination (band intensities relative to DMSO)” value [6] was “decreased” and the “K63-linked ubiquitin signal (total intensity of all bands)” value ([6]; 30 and 100 μM) was “significantly decreased”. For the same compound, the “K48-linked ubiquitin signal (control)” value ([6]; dose-response 0.001–100 μM) was “no change”, the IC50 [12] was 0.12 µM and the Kd [7] was greater than 30 µM. For the same compound, the EC50 ([8]; Plasmodium berghei, Huh-7, read-out: EC50 P. berghei parasite load) was 7.3 ± 0.99 µM, the “decrease of HepG2 viability” value ([13]; 30 μM, relative to DMSO) was no more than 50% and the “decrease of cell viability” value ([13]; HepG2, tested up to 200 μM) was no more than 40%. The “inhibition of blood stage P. falciparum parasites” value [14] was “inhibits”.
